Laboratory results as given in ChEMBL document CHEMBL4257543, “Structural optimization and antibacterial evaluation of rhodomyrtosone B analogues against MRSA strains” (Medchemcomm, 2018).
≈ marks a conversion by molar mass, not a printed value. Calls of active or inactive are those of the source. The calls are words filed in the database; no cut-off is given here.

Assays:
Staphylococcus aureus [1] = experiment: Antibacterial activity against methicillin-resistant Staphylococcus aureus JCSC 4788 by micro dilution susceptibility test; type: functional
Outline: (§1)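 Microbroth dilution MIC in Mueller–Hinton broth following CLSI guidelines, vancomycin as positive control; resazurin added as visible growth indicator. Assays run at least in triplicate.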

Staphylococcus aureus [2] = experiment: Antibacterial activity against Staphylococcus aureus ATCC 6538 by micro dilution susceptibility test; type: functional; outline: as §1
Staphylococcus aureus [3] = experiment: Induction of membrane disruption in methicillin-resistant Staphylococcus aureus JCSC 4788 assessed as increase in fluorescence intensity at 0.25 to 8 ug/ml measured after 3 hrs by SYTOX green dye based fluorescence assay; type: functional, organism-based
Outline: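 Exponential-phase MRSA JCSC 4788 washed and set to OD620 0.4 in 0.85% NaCl, exposed to serial compound concentrations for 3 h, then 3 μM SYTOX Green for 20 min. Fluorescence read at ex 504/em 523 nm with melittin as positive control and vancomycin as comparator; mean ± SD, n = 3.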

Enterococcus faecium = experiment: Antibacterial activity against vancomycin-resistant Enterococcus faecium by micro dilution susceptibility test; type: functional; outline: as §1
Enterococcus faecalis = experiment: Antibacterial activity against Enterococcus faecalis ATCC 29212 by micro dilution susceptibility test; type: functional
Outline: (§2)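 Microbroth dilution MIC in Mueller–Hinton broth following CLSI guidelines, with vancomycin as positive control; assays run at least in triplicate.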

[4] = tested on: Staphylococcus epidermidis; experiment: Antibacterial activity against Staphylococcus epidermidis ATCC 12228 by micro dilution susceptibility test; type: functional; outline: as §2
Candida albicans = experiment: Antibacterial activity against Candida albicans ATCC 10231 by micro dilution susceptibility test; type: functional; outline: as §2
Cutibacterium acnes = experiment: Antibacterial activity against Propionicibacterium acnes ATCC 6919 by micro dilution susceptibility test; type: functional
Outline: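 Microbroth dilution MIC in Mueller–Hinton broth following CLSI guidelines; […]; resazurin added as visible growth indicator; vancomycin positive control; at least triplicate.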

Paenibacillus polymyxa [5] = experiment: Antibacterial activity against Bacillus polymyxa GIM 1.467 by micro dilution susceptibility test; type: functional; outline: as §2
Shigella dysenteriae = experiment: Antibacterial activity against Shigella dysenteriae CMCC 51252 by micro dilution susceptibility test; type: functional; outline: as §1
Staphylococcus aureus [6] = experiment: Antibacterial activity against methicillin-resistant Staphylococcus aureus JCSC 4788 in Balb/c mouse skin infection model assessed as reduction in skin ulcer formation at 40 ug administered as single dose via intradermal route measured 3 to 8 days post-infection; type: functional, organism-based
Outline: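 Female BALB/c mice (18–20 g) injected intradermally in abdominal skin with 0.1 mL of MRSA JCSC 4788 (1×10^8 CFU) mixed with a single 40 μg dose in DMSO; DMSO-vehicle controls. Body weight and lesion size recorded daily for 11 days, ulcers imaged at 3 and 8 days; n = 6, mean ± SD.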

Bacillus cereus = experiment: Antibacterial activity against Bacillus cereus ATCC 10876 by micro dilution susceptibility test; type: functional; outline: as §2
Escherichia coli = experiment: Antibacterial activity against Escherichia coli ATCC 8739 by micro dilution susceptibility test; type: functional; outline: as §2
Salmonella typhi = experiment: Antibacterial activity against Salmonella typhi CMCC 44102 by micro dilution susceptibility test; type: functional, Salmonella enterica subsp. enterica serovar Typhi; details: Salmonella enterica; outline: as §1
Paenibacillus polymyxa [7] = experiment: Antibacterial activity against Bacillus polymyxa ATCC 842 by micro dilution susceptibility test; type: functional; outline: as §2
Staphylococcus aureus [8] = experiment: Antibacterial activity against methicillin-resistant Staphylococcus aureus JCSC 3063 by micro dilution susceptibility test; type: functional; outline: as §1
Staphylococcus aureus [9] = experiment: Antibacterial activity against methicillin-resistant Staphylococcus aureus JCSC 4469 by micro dilution susceptibility test; type: functional; outline: as §1
Staphylococcus aureus [10] = experiment: Antibacterial activity against Staphylococcus aureus ATCC 29213 by micro dilution susceptibility test; type: functional; outline: as §1
Staphylococcus aureus [11] = experiment: Antibacterial activity against methicillin-resistant Staphylococcus aureus N315 by micro dilution susceptibility test; type: functional; outline: as §1
Staphylococcus aureus [12] = experiment: Antibacterial activity against Staphylococcus aureus CMCC 26003 by micro dilution susceptibility test; type: functional; outline: as §1
Staphylococcus aureus [13] = experiment: Antibacterial activity against methicillin-resistant Staphylococcus aureus 85/2082 by micro dilution susceptibility test; type: functional; outline: as §1
Staphylococcus aureus [14] = experiment: Antibacterial activity against methicillin-resistant Staphylococcus aureus JCSC 2172 by micro dilution susceptibility test; type: functional; outline: as §1
Staphylococcus aureus [15] = experiment: Antibacterial activity against methicillin-resistant Staphylococcus aureus JCSC 4744 by micro dilution susceptibility test; type: functional; outline: as §1
Staphylococcus aureus [16] = experiment: Antibacterial activity against methicillin-resistant Staphylococcus aureus NCTC 10442 by micro dilution susceptibility test; type: functional; outline: as §1

Structure (SMILES): CC(C)CC1C2=C(Oc3c(C(=O)C(C)C)c(O)cc(O)c31)C(C)(C)C(=O)C(C)(C)C2=O (configuration not stated)
- MIC (Staphylococcus aureus [1]): 4 µg/mL (≈ 9.33 µM)
- MIC (Staphylococcus aureus [2]): 4 µg/mL (≈ 9.33 µM)

Structure (SMILES): CN[C@H](CC(C)C)C(=O)N[C@H]1C(=O)N[C@@H](CC(N)=O)C(=O)N[C@H]2C(=O)N[C@H]3C(=O)N[C@H](C(=O)N[C@H](C(=O)O)c4cc(O)cc(O)c4-c4cc3ccc4O)[C@H](O)c3ccc(c(Cl)c3)Oc3cc2cc(c3O[C@@H]2O[C@H](CO)[C@@H](O)[C@H](O)[C@H]2O[C@H]2C[C@](C)(N)[C@H](O)[C@H](C)O2)Oc2ccc(cc2Cl)[C@H]1O [VANCOMYCIN]
- Activity (Staphylococcus aureus [3]): inactive
- MIC (Enterococcus faecium): > 32 µg/mL
- MIC (Enterococcus faecalis): 0.5 µg/mL (≈ 0.345 µM)
- MIC [4]: 0.5 µg/mL (≈ 0.345 µM)
- MIC (Candida albicans): > 32 µg/mL
- MIC (Cutibacterium acnes): 0.5 µg/mL (≈ 0.345 µM)
- MIC (Paenibacillus polymyxa [5]): > 32 µg/mL
- MIC (Staphylococcus aureus [2]): 0.5 to 1 µg/mL (≈ 0.345 to 0.69 µM)
- MIC (Shigella dysenteriae): > 32 µg/mL
- Activity (Staphylococcus aureus [6]): Active
- MIC (Bacillus cereus): 0.5 µg/mL (≈ 0.345 µM)
- MIC (Escherichia coli): > 32 µg/mL
- MIC (Salmonella typhi): > 32 µg/mL
- MIC (Paenibacillus polymyxa [7]): > 32 µg/mL

Structure (SMILES): CCCCCCCCCCCC(=O)c1c(O)cc(O)c2c1OC1=C(C(=O)C(C)(C)C(=O)C1(C)C)C2CC(C)C (configuration not stated)
- MIC (Staphylococcus aureus [1]): 8 µg/mL (≈ 14.8 µM)
- MIC (Staphylococcus aureus [2]): 8 µg/mL (≈ 14.8 µM)

Structure (SMILES): CC(C)CC1C2=C(Oc3cc(O)cc(O)c31)C(C)(C)C(=O)C(C)(C)C2=O (configuration not stated)
- MIC (Staphylococcus aureus [1]): 256 µg/mL (≈ 714 µM)
- MIC (Staphylococcus aureus [2]): > 256 µg/mL

Structure (SMILES): CCCCCCCCCCCCCC(=O)c1c(O)cc(O)c2c1OC1=C(C(=O)C(C)(C)C(=O)C1(C)C)C2CC(C)C (configuration not stated)
- MIC (Staphylococcus aureus [1]): 256 µg/mL (≈ 450 µM)
- MIC (Staphylococcus aureus [2]): 128 µg/mL (≈ 225 µM)

Structure (SMILES): CCCCCCCCCCC(=O)c1c(O)cc(O)c2c1OC1=C(C(=O)C(C)(C)C(=O)C1(C)C)C2CC(C)C (configuration not stated)
- MIC (Staphylococcus aureus [1]): 1 µg/mL (≈ 1.9 µM)
- MIC (Staphylococcus aureus [2]): 1 µg/mL (≈ 1.9 µM)

Structure (SMILES): CC(C)CC(=O)c1c(O)cc(O)c2c1OC1=C(C(=O)C(C)(C)C(=O)C1(C)C)C2CC(C)C (configuration not stated)
- MIC (Staphylococcus aureus [8]): 0.5 µg/mL (≈ 1.13 µM)
- MIC (Enterococcus faecium): 2 µg/mL (≈ 4.52 µM)
- MIC (Staphylococcus aureus [9]): 0.5 µg/mL (≈ 1.13 µM)
- MIC (Staphylococcus aureus [10]): 1 µg/mL (≈ 2.26 µM)
- MIC (Staphylococcus aureus [11]): 1 µg/mL (≈ 2.26 µM)
- MIC (Enterococcus faecalis): 1 µg/mL (≈ 2.26 µM)
- MIC [4]: 1 µg/mL (≈ 2.26 µM)
- MIC (Staphylococcus aureus [12]): 0.5 µg/mL (≈ 1.13 µM)
- MIC (Candida albicans): > 32 µg/mL
- MIC (Cutibacterium acnes): 0.5 µg/mL (≈ 1.13 µM)
- MIC (Staphylococcus aureus [1]): 1 µg/mL (≈ 2.26 µM)
- MIC (Staphylococcus aureus [13]): 1 µg/mL (≈ 2.26 µM)
- MIC (Staphylococcus aureus [14]): 0.5 µg/mL (≈ 1.13 µM)
- MIC (Paenibacillus polymyxa [5]): > 32 µg/mL
- MIC (Staphylococcus aureus [2]): 0.5 to 1 µg/mL (≈ 1.13 to 2.26 µM)
- MIC (Shigella dysenteriae): > 32 µg/mL
- MIC (Staphylococcus aureus [15]): 0.5 µg/mL (≈ 1.13 µM)
- MIC (Staphylococcus aureus [16]): 1 µg/mL (≈ 2.26 µM)
- MIC (Bacillus cereus): 0.5 µg/mL (≈ 1.13 µM)
- MIC (Escherichia coli): > 32 µg/mL
- MIC (Salmonella typhi): > 32 µg/mL
- MIC (Paenibacillus polymyxa [7]): > 32 µg/mL

Structure (SMILES): CCC(=O)c1c(O)cc(O)c2c1OC1=C(C(=O)C(C)(C)C(=O)C1(C)C)C2CC(C)C (configuration not stated)
- MIC (Staphylococcus aureus [1]): 2 µg/mL (≈ 4.83 µM)
- MIC (Staphylococcus aureus [2]): 2 µg/mL (≈ 4.83 µM)

Structure (SMILES): CCCCCCCCC(=O)c1c(O)cc(O)c2c1OC1=C(C(=O)C(C)(C)C(=O)C1(C)C)C2CC(C)C (configuration not stated)
- MIC (Staphylococcus aureus [1]): 0.5 µg/mL (≈ 1 µM)
- MIC (Staphylococcus aureus [2]): 0.25 µg/mL (≈ 0.501 µM)

Structure (SMILES): CCCCCC(=O)c1c(O)cc(O)c2c1OC1=C(C(=O)C(C)(C)C(=O)C1(C)C)C2CC(C)C (configuration not stated)
- MIC (Staphylococcus aureus [1]): 0.5 µg/mL (≈ 1.1 µM)
- MIC (Staphylococcus aureus [2]): 0.5 µg/mL (≈ 1.1 µM)

Structure (SMILES): CCCCCCC(=O)c1c(O)cc(O)c2c1OC1=C(C(=O)C(C)(C)C(=O)C1(C)C)C2CC(C)C (configuration not stated)
- MIC (Staphylococcus aureus [1]): 0.5 µg/mL (≈ 1.06 µM)
- MIC (Staphylococcus aureus [2]): 0.25 µg/mL (≈ 0.531 µM)

Structure (SMILES): CC[C@H](C)[C@H](NC(=O)CN)C(=O)NCC(=O)N[C@@H](C)C(=O)N[C@H](C(=O)N[C@@H](CC(C)C)C(=O)N[C@@H](CCCCN)C(=O)N[C@H](C(=O)N[C@@H](CC(C)C)C(=O)N[C@H](C(=O)N[C@H](C(=O)NCC(=O)N[C@@H](CC(C)C)C(=O)N1CCC[C@H]1C(=O)N[C@@H](C)C(=O)N[C@@H](CC(C)C)C(=O)N[C@H](C(=O)N[C@@H](CO)C(=O)N[C@@H](Cc1c[nH]c2ccccc12)C(=O)N[C@H](C(=O)N[C@@H](CCCCN)C(=O)N[C@@H](CCCNC(=N)N)C(=O)N[C@@H](CCCCN)C(=O)N[C@@H](CCCNC(=N)N)C(=O)N[C@@H](CCC(N)=O)C(=O)N[C@@H](CCC(N)=O)C(N)=O)[C@@H](C)CC)[C@@H](C)CC)[C@@H](C)O)[C@@H](C)O)C(C)C)C(C)C
- Activity (Staphylococcus aureus [3]): Active

Structure (SMILES): CCCC(=O)c1c(O)cc(O)c2c1OC1=C(C(=O)C(C)(C)C(=O)C1(C)C)C2CC(C)C (configuration not stated)
- MIC (Staphylococcus aureus [1]): 2 µg/mL (≈ 4.67 µM)
- MIC (Staphylococcus aureus [2]): 2 µg/mL (≈ 4.67 µM)
